Data as given in ChEMBL document CHEMBL1955813, “Synthesis of new troglitazone derivatives: anti-proliferative activity in breast cancer cell lines and preliminary toxicological study” (Eur J Med Chem, 2012).

Assays:
Hepatocyte = assay: Cytotoxicity against human hepatocytes assessed as cell viability up to 50 uM after 90 mins by MTT assay; type: cell-based; settings: 1.5 h
Outline: (§1)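 Cryopreserved primary human hepatocytes, 0.1 × 10⁶ cells/well in DMEM with gentamycin, insulin, 10 µM dexamethasone, 37 °C, 5% CO₂. Equilibrated 30 min with stirring at 900 rpm, then compound or DMSO (0.4%) added, 0.5–100 µM (7 levels), triplicate. After 90 min, MTT added for 30 min at 37 °C; formazan dissolved in DMSO, A595; viability as % of DMSO control.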

[1] = Ratio of drug level in liver to plasma in rat; type: ADME, tissue-based; settings: liver and plasma
[2] = Cmax in human at 600 mg/day; type: ADME, organism-based; set-up: dose 600 mg/day; settings: plasma
[3] = Cytotoxicity against human hepatocytes assessed as cell viability at 100 uM after 90 mins by MTT assay relative to control; type: cell-based, Hepatocyte; settings: read-out: Activity; outline: as §1
MDA-MB-231 = assay: Antiproliferative activity hormone-independent human MDA-MB-231 cells after 24 hrs by luminescent cell viability assay; type: functional, cell-based; settings: MDA-MB-231, 24 h
Outline: (§2)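 Seeded at 8.10⁴ cells/well; after 24 h attachment, medium switched to 1% FCS with 2 mM L-glutamine and compounds added. MCF-7 grown in phenol red DMEM, MDA-MB-231 in L-15 (both 10% FCS, 37 °C). Exposure 24 h; controls 0.1% DMSO. Cells washed, trypsinized, quantified by CellTiter-Glo luminescence. Triplicate; IC50 = concentration halving viable cell number.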

MCF7 = assay: Antiproliferative activity hormone-dependent human MCF7 cells after 24 hrs by luminescent cell viability assay; type: functional, cell-based; settings: MCF7, 24 h; outline: as §2

Kp [1] | Cmax [2] [µM] | IC50 (MDA-MB-231) [µM] | IC50 (MCF7) [µM] | Compound | Activity (Hepatocyte) | viability at 1.5 h, 100 µM [3] [%]
10 | 6.3 | 15.7 | 35.4 | Cc1c(C)c2c(c(C)c1O)CCC(C)(COc1ccc(CC3SC(=O)NC3=O)cc1)O2 (stereo not drawn) [TROGLITAZONE] | Non-toxic | 52
– | – | 3.2 | 13 | Cc1c(C)c2c(c(C)c1OC(=O)CCCCCCCNC(=O)OC(C)(C)C)CCC(C)(COc1ccc(/C=C3\SC(=O)NC3=O)cc1)O2 (racemic) | Non-toxic | 79
– | – | 3.3 | 7.7 | Cc1c(C)c2c(c(C)c1OC(=O)OC(C)(C)C)CCC(C)(COc1ccc(/C=C3\SC(=O)NC3=O)cc1)O2 (racemic) | – | 75
– | – | 6.5 | 15.9 | Cc1c(C)c2c(c(C)c1OC(=O)CCCC[C@@H]1SC[C@@H]3NC(=O)N[C@@H]31)CCC(C)(COc1ccc(CC3SC(=O)NC3=O)cc1)O2 (mixture of isomers) | – | 50
– | – | 12.3 | 20 | Cc1cc(C)c2c(c1C)OC(C)(COc1ccc(CC3SC(=O)NC3=O)cc1)CC2 (racemic) | – | 66
– | – | > 25 | > 50 | Cc1c(C)c2c(c(C)c1OC(=O)CCC(=O)O)CCC(C)(COc1ccc(/C=C3\SC(=O)NC3=O)cc1)O2 (racemic) | – | 54
– | – | > 25 | > 50 | Cc1c(C)c2c(c(C)c1OC(=O)CCC(=O)O)CCC(C)(COc1ccc(CC3SC(=O)NC3=O)cc1)O2 (racemic) | – | 76
– | – | 3.8 | 11.2 | Cc1c(C)c2c(c(C)c1OC(=O)OC(C)(C)C)CCC(C)(COc1ccc(CC3SC(=O)NC3=O)cc1)O2 (racemic) | – | 47

Continued, compound first:

Compound | Kp [1] | Cmax [2] [µM] | IC50 (MDA-MB-231) [µM] | IC50 (MCF7) [µM] | Activity (Hepatocyte) | viability at 1.5 h, 100 µM [3] [%]
Cc1c(C)c2c(c(C)c1O)CCC(C)(COc1ccc(/C=C3\SC(=O)NC3=O)cc1)O2 (racemic) | – | – | 16.6 | 29.7 | Non-toxic | 63
CC(=O)NCCNC(=O)CCC(=O)Oc1c(C)c(C)c2c(c1C)CCC(C)(COc1ccc(/C=C3\SC(=O)NC3=O)cc1)O2 (racemic) | – | – | > 25 | > 50 | – | 75
Cc1c(C)c2c(c(C)c1OC(=O)CCCC[C@@H]1SC[C@@H]3NC(=O)N[C@@H]31)CCC(C)(COc1ccc(/C=C3\SC(=O)NC3=O)cc1)O2 (mixture of isomers) | – | – | 3.5 | 11.2 | – | 66
Cc1cc(C)c2c(c1C)OC(C)(COc1ccc(/C=C3\SC(=O)NC3=O)cc1)CC2 (racemic) | – | – | 10.8 | 12.5 | Non-toxic | 84
Cc1c(C)c2c(c(C)c1OC(=O)CCCCCCCN)CCC(C)(COc1ccc(/C=C3\SC(=O)NC3=O)cc1)O2 (racemic) | – | – | 5 | 3.2 | – | 57
Cc1c(C)c2c(c(C)c1OC(=O)CCCCCCCNC(=O)CCCC[C@@H]1SC[C@@H]3NC(=O)N[C@@H]31)CCC(C)(COc1ccc(/C=C3\SC(=O)NC3=O)cc1)O2 (stereo partly drawn) | – | – | 3.7 | 26 | – | 61
